Data: ChEMBL document CHEMBL5329160, “Design, synthesis, and mechanistic study of 2-piperazineone-bearing peptidomimetics as novel HIV capsid modulators” (RSC Med Chem, 2023)

How the values were obtained:
[1] = Metabolic stability in human liver microsomes assessed as remaining compound at 1 uM after 60 mins in presence of NADPH; type: ADME, Microsome; conditions: read-out: Stability
Outline: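 Human liver microsomes at 0.5 mg protein/mL in 100 mM potassium phosphate, compound at 1 µM final (0.99% ACN, 0.01% DMSO). After 10 min pre-warming of the microsomes at 37°C, NADPH (1 mM final, in 10 mM MgCl2) was added. Incubated at 37°C with shaking, sampled at 0, 5, 15, 30, 45 and 60 min into cold ACN with internal standards. LC-MS/MS analysis; T1/2 and CLint(mic) (µL/min/mg) from first-order kinetics.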

[2] = biological target: T1, Structural capsid protein (Human immunodeficiency virus 1, UniProt Q76129); test: Binding affinity to HIV-1 NL4-3 hexameric capsid protein by SPR analysis
Outline: (§1)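 SPR binding isotherms averaged over 3 replicates, with error bars as SD.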

[3] = system: Human immunodeficiency virus 1; test: Antiviral activity against HIV-1 IIIB infected in MT4 cells assessed as protection against virus induced cytotoxicity incubated for 5 days by MTT assay; type: functional, organism-based; conditions: Human immunodeficiency virus 1, IIIB, MT4, 120 h
[4] = biological target: Structural capsid protein (Human immunodeficiency virus 1) (UniProt Q76129); test: Ratio of Kd for HIV-1 NL4-3 monomeric capsid protein to Kd for HIV-1 NL4-3 hexameric capsid protein
[5] = Selectivity index, ratio of CC50 for human MT4 cells to EC50 for HIV-2 ROD infected in human MT4 cells; type: toxicity, cell-based; conditions: read-out: Ratio CC50/EC50
[6] = biological target: T1, Structural capsid protein; test: Binding affinity to HIV-1 NL4-3 monomeric capsid protein by SPR analysis; outline: as §1
[7] = Metabolic stability in human liver microsomes assessed as remaining compound at 1 uM after 60 mins in absence of NADPH; type: ADME, Microsome; conditions: read-out: Stability
Outline: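 No-cofactor control: human liver microsomes at 0.5 mg protein/mL in 100 mM phosphate buffer with compound at 1 µM, buffer added in place of NADPH. Incubated 60 min at 37°C with shaking, then quenched with cold ACN containing tolbutamide and labetalol internal standards. Centrifuged, supernatant diluted in water, analysed by LC-MS/MS.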

[8] = Cytotoxicity against human MT4 cells assessed as reduction in cell viability after 5 days by MTT assay; type: toxicity, cell-based; conditions: time 5 day
[9] = system: Human immunodeficiency virus 1; test: Antiviral activity against early stage HIV-1 infected in U87.CD4.CXCR4 cells assessed as viral infection at 60 uM preincubated with virus followed by cell addition and measured after 48 hrs by luciferase based luminometer assay (reference value: 100 +/- 8.4 %); type: functional
[10] = Selectivity index, ratio of CC50 for human MT4 cells to EC50 for HIV-1 IIIB infected in human MT4 cells; type: toxicity, cell-based; conditions: read-out: Ratio CC50/EC50
[11] = system: Human immunodeficiency virus 1; test: Antiviral activity against late stage HIV-1 infected in U87.CD4.CXCR4 cells assessed as viral infection at 60 uM preincubated with virus for 48 hrs followed by cell addition and measured after 48 hrs by luciferase based luminometer assay (reference value: 100 +/- 11 %); type: functional; conditions: time 96 hrs
[12] = biological target: Structural capsid protein (Human immunodeficiency virus 1) (UniProt Q76129); test: Binding affinity to HIV-1 NL4-3 hexameric capsid protein assessed as Koff by SPR analysis; conditions: filed as modulator
[13] = system: Human immunodeficiency virus 2; test: Antiviral activity against HIV-2 ROD infected in MT4 cells assessed as protection against virus induced cytotoxicity and measured after 5 days by MTT spectrophotometric assay; type: functional, organism-based; conditions: Human immunodeficiency virus 2, ROD, MT4, 120 h
[14] = Metabolic stability in human liver assessed as intrinsic clearance at 1 uM preincubated for 10 mins followed by NADPH addition and measured after 60 mins; conditions: read-out: CLH
[15] = Metabolic stability in human microsomes assessed as intrinsic clearance at 1 uM preincubated for 60 mins followed by NADPH addition and measured after 60 mins; type: ADME, Microsome; conditions: time 120 min, read-out: CLH
[16] = system: Human immunodeficiency virus 1; test: Antiviral activity against HIV-1 infected in MT4 cells; type: functional, organism-based; conditions: Human immunodeficiency virus 1, MT4
[17] = system: Human immunodeficiency virus 1; test: Antiviral activity against early stage HIV-1 infected in U87.CD4.CXCR4 cells assessed as viral infection at 1 uM preincubated with virus followed by cell addition and measured after 48 hrs by luciferase based luminometer assay (reference value: 100 +/- 8.4 %); type: functional
[18] = system: Human immunodeficiency virus 1; test: Antiviral activity against late stage HIV-1 infected in U87.CD4.CXCR4 cells assessed as viral infection at 1 uM preincubated with virus for 48 hrs followed by cell addition and measured after 48 hrs by luciferase based luminometer assay (reference value: 100 +/- 11 %); type: functional; conditions: time 96 hrs

T1 sequence (Q76129 whole entry): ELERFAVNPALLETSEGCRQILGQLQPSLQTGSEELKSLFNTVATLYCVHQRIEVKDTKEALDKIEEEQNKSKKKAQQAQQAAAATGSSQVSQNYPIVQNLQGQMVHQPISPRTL
Chain of Structural capsid protein (Human immunodeficiency virus 1) (Q76129 as listed by the source): as the sequence (Q76129 whole entry) above

Compound	remaining at 1 h, 1 µM [1] [%]	Kd [2] [µM]	EC50 [3] [µM]	Ratio [4]	selectivity ratio [5]	Kd [6] [µM]	remaining at 1 h, 1 µM [7] [%]	CC50 at 120 h [8] [µM]	Activity [9] [%]	selectivity ratio [10]	Activity [11] [%]	K [12] [s⁻¹]	EC50 [13] [µM]	CLint scaled at 1 µM [14] [mL/min/kg]	microsomal CLint at 1 µM [15] [µL/min/mg]	EC50 [16] [µM]	Activity [17] [%]	Activity [18] [%]
COc1ccc(N(C)C(=O)[C@H](Cc2cc(F)cc(F)c2)NC(=O)CN2CCN(C(=O)c3ccccc3[N+](=O)[O-])CC2=O)cc1	0.23	5.2	6	2.5	25	13	96	160	8.1	27	10	0.25	6.3	3.3	–	–	–	–
C[C@]12CC[C@H]3[C@@H](CCC4=CC(=O)CC[C@@]43C)[C@@H]1CC[C@@H]2O [TESTOSTERONE]	–	–	–	–	–	–	–	–	–	–	–	–	–	74	83	–	–	–
CC(C)(C#Cc1ccc(-c2ccc(Cl)c3c(NS(C)(=O)=O)nn(CC(F)(F)F)c23)c([C@H](Cc2cc(F)cc(F)c2)NC(=O)Cn2nc(C(F)(F)F)c3c2C(F)(F)[C@@H]2C[C@H]32)n1)S(C)(=O)=O	–	–	–	–	–	–	–	–	–	–	–	–	–	–	–	0.000105	–	–
Cc1[nH]c2ccccc2c1CC(=O)[C@@H](Cc1ccccc1)C(=O)N(C)c1ccccc1	0	0.16	0.75	21.4	–	3.4	–	32	–	–	–	0.018	4.2	2.6	–	–	-0.12	150
